Measured values gathered from unrelated publications.
Each line is one published result; the experiments were not run side by side.
Target: Serine/threonine-protein kinase Nek10 (NEK10, Homo sapiens, UniProt Q6ZWH5)
One construct used (Q6ZWH5 1-1172): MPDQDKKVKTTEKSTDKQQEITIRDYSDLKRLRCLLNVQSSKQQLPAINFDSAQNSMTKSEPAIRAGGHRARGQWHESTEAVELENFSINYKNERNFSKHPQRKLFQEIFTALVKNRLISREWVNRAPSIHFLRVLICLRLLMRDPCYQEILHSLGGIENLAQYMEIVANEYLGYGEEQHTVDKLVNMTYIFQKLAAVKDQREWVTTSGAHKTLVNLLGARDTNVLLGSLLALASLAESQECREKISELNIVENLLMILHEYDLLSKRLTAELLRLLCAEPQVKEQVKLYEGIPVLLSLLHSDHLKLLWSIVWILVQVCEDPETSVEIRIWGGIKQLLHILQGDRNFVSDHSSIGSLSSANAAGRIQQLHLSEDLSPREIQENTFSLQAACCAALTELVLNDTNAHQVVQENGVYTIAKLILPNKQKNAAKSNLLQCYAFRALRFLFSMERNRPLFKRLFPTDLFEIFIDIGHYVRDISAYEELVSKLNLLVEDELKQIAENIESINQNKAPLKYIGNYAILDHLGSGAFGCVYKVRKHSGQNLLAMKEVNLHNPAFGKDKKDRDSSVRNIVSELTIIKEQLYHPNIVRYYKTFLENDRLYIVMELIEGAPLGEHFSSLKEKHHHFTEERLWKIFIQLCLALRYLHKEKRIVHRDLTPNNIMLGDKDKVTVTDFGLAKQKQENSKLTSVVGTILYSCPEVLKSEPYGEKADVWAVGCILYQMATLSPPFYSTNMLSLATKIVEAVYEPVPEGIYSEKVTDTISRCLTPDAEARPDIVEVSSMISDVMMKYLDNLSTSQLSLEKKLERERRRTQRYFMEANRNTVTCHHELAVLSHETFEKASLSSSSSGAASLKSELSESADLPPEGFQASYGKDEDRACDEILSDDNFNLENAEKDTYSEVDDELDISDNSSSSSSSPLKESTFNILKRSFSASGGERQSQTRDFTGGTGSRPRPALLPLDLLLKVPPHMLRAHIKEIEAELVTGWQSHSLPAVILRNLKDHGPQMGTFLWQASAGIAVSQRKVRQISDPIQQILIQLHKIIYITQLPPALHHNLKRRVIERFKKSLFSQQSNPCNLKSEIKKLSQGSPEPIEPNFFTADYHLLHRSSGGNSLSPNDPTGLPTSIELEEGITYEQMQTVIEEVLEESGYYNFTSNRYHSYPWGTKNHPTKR

SMILES | read-out | method | concentration | remaining binding [%]
C[C@@H](c1cccc(C#N)c1)n1cc(Cl)cc(C(N)=O)c1=N | cell-free assay | competition with immobilised ligand | 1 µM | 91
COc1cnc(Nc2cccc(S(N)(=O)=O)c2)nc1N1CCN(c2ccccc2)C(=O)C1 | binding | competition with immobilised ligand | 1 µM | 90
O=C(NCCCN1CCOCC1)c1ccc(Nc2nccc(-c3cc4ccccc4s3)n2)cc1 | binding | competition with immobilised ligand | 1 µM | 59
Cc1c[nH]c2nccc(Oc3c(F)cc(Nc4cc(Cl)nc(N)n4)cc3F)c12 | cell-free assay | competition with immobilised ligand | 0.1 µM | 75
O=C(NCC1CCOCC1)c1n[nH]cc1NC(=O)c1c(F)cccc1F | binding | competition with immobilised ligand | 1 µM | 72
CN(CCCC(F)(F)F)c1nccc(-c2cnn3ncccc23)n1 | binding | – | 1 µM | 90
CS(=O)(=O)N1CCCC(NC(=O)[C@H](CCC2CCCCC2)NC(=O)c2ccc(CNC(=O)c3cnc4ccccn34)cc2)C1 (some centres unmarked) | cell-free assay | competition with immobilised ligand | 0.1 µM | 100
O=C(c1ccc(Nc2ncc(Cl)c(-c3cc4ccccc4s3)n2)cc1)N1CCC(N2CCCC2)CC1 | binding | competition with immobilised ligand | 1 µM | 74
N[C@@H]1CCN(c2nccc(-c3cnn4ncccc34)n2)C1 | binding | – | 1 µM | 100
FC(F)(F)Oc1cccc(-c2cnc3ccc(-c4ccncc4)nn23)c1 | cell-free assay | competition with immobilised ligand | 5 µM | 28
Nc1c(C(=O)NCc2ccc(C(=O)NCCCC3CCCCC3)cc2)cnn1-c1ccccc1 | cell-free assay | competition with immobilised ligand | 0.1 µM | 100
Nc1ncc2c(n1)-c1c([nH]c3ccc(C#CC4CC4)cc13)CCCC2 | binding | competition with immobilised ligand | 1 µM | 79
CN(c1nccc(-c2cnn3ncccc23)n1)C1CC1 | binding | – | 1 µM | 100
O=C(c1ccc(Nc2nccc(-c3cc4ccccc4s3)n2)cc1)N1CCC(N2CCCC2)CC1 | binding | competition with immobilised ligand | 1 µM | 43
c1cnn2ncc(-c3ccnc(N4CCC45COC5)n3)c2c1 | binding | – | 1 µM | 98
COc1cc(-c2cn(C3CCc4ccccc4N(CC(F)(F)F)C3=O)nn2)ccc1-n1ccc(C)n1 (centres unmarked) | cell-free assay | competition with immobilised ligand | 1 µM | 81
COc1cnc(Nc2cccc(S(N)(=O)=O)c2)nc1N1CCN(c2ccccc2)CC1 | binding | competition with immobilised ligand | 1 µM | 69
